# Measurements from different studies.
# Target: Serine/threonine-protein kinase MRCK beta (CDC42BPB, Homo sapiens, UniProt Q9Y5S2)
SMILES,effect on,action,method,tested at,endpoint,value
COc1cc(Cl)c(C(=O)N[C@@H](CN[C@H]2CC[C@@H](N)CC2)Cc2ccc(C#N)cc2)cc1-c1ccc(CN[C@H](C)c2ccc(C)cc2)o1,enzyme activity,inhibitor,,1 µM,remaining activity,100%
CCN(CC)CCNC(=O)c1c(C)[nH]c(/C=C2\C(=O)Nc3ccc(F)cc32)c1C,enzyme activity,inhibitor,,10 µM,inhibition,17%
O=C(NS(=O)(=O)c1ccc(NCC2CCOCC2)c([N+](=O)[O-])c1)c1ccc(N2CCN(Cc3ccc(C(F)(F)F)cc3-c3ccc(Cl)cc3)CC2)cc1Oc1cnc2[nH]ccc2c1,cell-free assay,,competition with immobilised ligand,1 µM,remaining binding,94%
CCN(CC)c1ccc(C2=NNC(=O)CC2C)cc1[N+](=O)[O-] (centres unmarked),enzyme activity,inhibitor,,10 µM,remaining activity,101%
O=c1c2ccccc2[nH]c(=S)n1CCN1CCC(=C(c2ccc(F)cc2)c2ccc(F)cc2)CC1,enzyme activity,inhibitor,,0.5 µM,remaining activity,106%
COc1cccc2c(NCc3ccccc3)nc(-n3c(N)nc4ccccc43)nc12,target engagement in cells,inhibitor,chemoproteomics,20 mM,inhibition,-1.3%
CCc1ccccc1C(=O)Nc1n[nH]c2c(C)c(F)c(C3C(C#N)=C(C)N(C)C(C)=C3C#N)cc12,cell-free assay,,competition with immobilised ligand,1 µM,remaining binding,100%
CNC(=O)c1cc(Oc2ccc(NC(=O)Nc3ccc(Cl)c(C(F)(F)F)c3)cc2)ccn1,enzyme activity,inhibitor,,10 µM,inhibition,0%
CNCc1ccccc1-c1csc([C@H](C)Nc2nc(C)nc3cc(OC)c(OC)cc23)c1,cell-free assay,,competition with immobilised ligand,1 µM,remaining binding,100%
Cc1cnc(NC2CCOCC2)nc1-n1cnc(C(=O)NC(CN)c2cc(F)cc(Cl)c2)c1 (centres unmarked),enzyme activity,inhibitor,radiometric,1 µM,remaining activity,59%
CCCOc1ccc(OC)c(F)c1C(=O)c1ccc(C(=O)N[C@@H]2CNC[C@H]2NC(=O)c2ccc3[nH]ncc3c2)cc1,enzyme activity,inhibitor,,10 µM,remaining activity,0%
CS(=O)(=O)c1cc(C2(NC(=O)c3cncc4c3cnn4-c3ccc(F)cc3)CC2)ccn1,cell-free assay,,competition with immobilised ligand,1 µM,remaining binding,100%
Cc1ccc(Nc2nccc(N(C)c3ccc4c(C)n(C)nc4c3)n2)cc1S(N)(=O)=O,enzyme activity,inhibitor,,10 µM,inhibition,11%
CC/C(=N\NC(=O)NCc1cccc(O)c1)c1ccc(O)c(C)c1O,enzyme activity,inhibitor,,0.1 µM,inhibition,84.3%
O=C(Nc1cccnn1)N1CCC(=Cc2cccc(Oc3ccc(C(F)(F)F)cn3)c2)CC1,cell-free assay,,competition with immobilised ligand,1 µM,remaining binding,100%
O=C(Nc1cnn(-c2csc(C(=O)NC3COC3)c2)c1)Nc1c(F)cccc1Cl,enzyme activity,inhibitor,,5 µM,remaining activity,89%
COc1cc2ncnc(Nc3ccc(Oc4ccccc4)cc3C)c2cc1OC,enzyme activity,inhibitor,,1 µM,inhibition,-5%
CC(C)(C)c1nc(-c2cccc(NS(=O)(=O)c3c(F)cccc3F)c2F)c(-c2ccnc(N)n2)s1,enzyme activity,inhibitor,radiometric,1 µM,remaining activity,98%
c1ccc(CNc2nc(N3CCOc4ccccc43)nc3c2CCCC3)cc1,target engagement in cells,inhibitor,chemoproteomics,20 mM,inhibition,-0.5%
O=C(NC[C@@H]1[C@H]2CN(C(=O)OCc3cc(C(F)(F)F)cc(C(F)(F)F)c3)C[C@@H]12)c1ccc2[nH]nnc2c1,cell-free assay,,competition with immobilised ligand,1 µM,remaining binding,100%
O=C1NC(=O)c2cc(Nc3ccc(F)cc3)c(Nc3ccc(F)cc3)cc21,cell-free assay,,,0.5 µM,remaining signal,100%
COc1cccc(CNC(=O)c2nc3scc(COCc4ccc(C(=O)O)cc4)c3c(=O)[nH]2)c1,cell-free assay,,competition with immobilised ligand,1 µM,remaining binding,99.5%
O=c1cc(-c2cccc3c2Sc2ccccc2S3)oc(N2CCOCC2)c1,enzyme activity,inhibitor,,0.5 µM,remaining activity,103%
Cc1noc([C@H]2C[C@@H](c3ccc(C(F)(F)F)cc3)CN(C(=O)N3CCS(=O)(=O)C3)C2)n1,cell-free assay,,competition with immobilised ligand,1 µM,remaining binding,100%
O=C1Nc2ccc(Cl)cc2C1=Cc1cc(Cl)c(O)c(Cl)c1,cell-free assay,,,0.5 µM,remaining signal,91.4%
CCCS(=O)(=O)Nc1ccc(F)c(C(=O)c2c[nH]c3ncc(-c4ccc(Cl)cc4)cc23)c1F,enzyme activity,inhibitor,,1 µM,inhibition,< 10%
